Data set [1] is described as follows: Lipophilicity, log P of the compound. Format: physicochemical. The settings on record: octanol/water.
The nature of data set [2]: Antioxidant activity against superoxide dismutase like activity after 15 mins by NBT spectrometric assay. Format: functional. The gist of the method:
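Superoxide-scavenging (SOD-like) activity by NBT method, run in triplicate. Mix of 2.1 ml 0.2 M Tris buffer and 1 ml NBT with test solution, held on ice 15 min. KO₂ (1.5 ml) then added with stirring. Absorbance at 560 nm read every 30 s over 5 min. Ascorbic acid as standard.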

The test system of a further data set is BT-20. Nature of the data set: Cytotoxicity against human estrogen receptor-deficient BT20 cells after 24 hrs by MTT assay. Format: functional, cell-based. The following applies: BT-20, 24 h. The procedure, abridged: (§1)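 Cells grown at 37 °C, 5% CO₂, with penicillin (50 U/ml), streptomycin and 10% fetal calf serum; lines STR-authenticated. 3 × 10³ cells seeded per well. Compounds in DMSO added 24 h after seeding. Eight replicate wells per treatment; experiments repeated at least three times. End-point: MTT 0.5 mg/ml, 2 h at 37 °C, then DMSO 30 min at room temperature; absorbance read.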
On the technique in general: Tetrazolium assays rely on reduction of a dye to a coloured formazan, in cell work by metabolically active cells.

The test system of the next data set is BXPC-3. Put plainly: Cytotoxicity against human BxPC3 cells expressing COX2 after 24 hrs by MTT assay. Format: functional, cell-based. The following applies: BXPC-3, 24 h. The procedure, abridged:
as §1

For the compound `O=C(/C=C/c1ccc(F)c(F)c1)c1ccccc1O`, the logP (commonly the decadic logarithm of the partition coefficient of the neutral form, usually between octanol and water) in data set [1] came to 3.51. In addition, the half-inhibitory concentration (IC50) – broadly, the concentration needed to halve the response being measured – is 5.68 µM in data set [2], 32.8 µM in the data set with BT-20 and 26.7 µM with BXPC-3.

For `O=C(/C=C/c1ccc(O)cc1O)c1ccccc1O`, in data set [1], the logP came to 2.42. The figures for the IC50 (in data set [2]; with BT-20; in the data set with BXPC-3) were 6.07 µM, 52.9 µM and 68.6 µM, respectively.

Compound `O=C(/C=C/c1ccc(F)cc1F)c1ccccc1O` displayed a logP in data set [1] of 3.51. The IC50 turned out to be 5.27 µM in data set [2], 26.4 µM in the data set on BT-20 and 18.7 µM in the data set on BXPC-3.

In the case of `O=C(/C=C/c1ccc(O)c(O)c1O)c1ccccc1O`, in data set [1], the log partition coefficient (logP) is 2.03. Besides, the 50% inhibitory concentration (IC50) was 13.7 µM in data set [2], 61.7 µM in the data set with BT-20 and 213 µM in the data set on BXPC-3.

As to `O=C(/C=C/c1ccc(F)c(F)c1F)c1ccccc1O`, in data set [1], the logP was 3.67. The IC50 was 7.31 µM in data set [2], 56.6 µM in the data set with BT-20 and 34.7 µM in the data set on BXPC-3.

Consider `O=C(/C=C/c1ccc(O)c(O)c1)c1ccccc1O`, for which the logP in data set [1] was 2.42. Moreover, the figures for the IC50 (in data set [2]; in the data set on BT-20; in the data set on BXPC-3) were 9.23 µM, 63.9 µM and 78.3 µM, respectively.

In data set [2], `O=C1O[C@H]([C@@H](O)CO)C(O)=C1O` [ASCORBIC ACID] registered a half-inhibitory concentration (IC50) of 5.43 µM.

Regarding `O=C(/C=C/c1ccccc1)c1ccccc1` [CHALCONE], the logP in data set [1] was 3.2.

For the origin of these results see ChEMBL document CHEMBL1255525, “Fluorinated 2'-hydroxychalcones as garcinol analogs with enhanced antioxidant and anticancer activities” (Bioorg Med Chem Lett, 2010).
